Test results from ChEMBL document CHEMBL5053483, “Structure-Activity Relationship Study of Dexrazoxane Analogues Reveals ICRF-193 as the Most Potent Bisdioxopiperazine against Anthracycline Toxicity to Cardiomyocytes Due to Its Strong Topoisomerase IIβ Interactions” (J Med Chem, 2021).
Values belong to the compound of their own block, whether it stands above or below them. Calls of active or inactive are those of the source. The calls are words filed in the database; no cut-off is given here.

Tests used:
[1] = tested on: Neonatal ventricular cardiomyocytes; experiment: (§1) Cardioprotective activity against DAU-induced cardiotoxicity in Wistar rat neonatal ventricular cardiomyocytes preincubated for 3 hrs followed by DAU addition for 3 hrs and further incubated for 48 hrs in drug free medium by LDH assay; format: functional, tissue-based; settings: time 6.0 hrs
Outline: (§2)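 Neonatal rat ventricular cardiomyocytes from collagenase II digests, preplated 2 h, 400 000 cells/well. Kept in serum- and pyruvate-free DMEM/F12. Cells pretreated 3 h with compound (10–100 μM), then co-incubated 3 h with 1.2 μM daunorubicin or without it. After 48 h in drug-free medium, LDH released to the medium was measured at 340 nm as percent of total LDH; four experiments.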

[2] = tested on: HL-60; experiment: Antiproliferative activity against human HL-60 cells at 100 uM after 72 hrs by XTT assay; format: functional, cell-based
Outline: (§3)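 HL-60 (ATCC) grown in RPMI-1640 with 10% FBS and antibiotics at 37 °C, 5% CO2. Seeded at 10 000 cells/well, exposed to compound for 72 h. XTT/PMS (1 mg/mL XTT, 50 μM PMS in PBS) added, absorbance read at 450 nm after 4 h. Results as percent of DMSO control; four independent experiments.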

[3] = tested on: HL-60; experiment: Antiproliferative activity against human HL-60 cells assessed as increase in daunorubicin activity at 100 uM after 72 hrs in presence of 15 nM of daunorubicin by XTT assay
[4] = Cytotoxicity against Wistar rat neonatal ventricular cardiomyocytes at 1.2 uM by LDH assay; format: tissue-based; outline: as §2
[5] = tested on: HL-60; experiment: Antiproliferative activity against human HL-60 cells after 72 hrs by XTT assay; format: functional, cell-based; settings: HL-60, 72 h; outline: as §3
[6] = as §1; format: functional, tissue-based; outline: as §2
[7] = molecular target: DNA topoisomerase 2-alpha (Homo sapiens, UniProt P11388); experiment: Inhibition of human TOP2A assessed as reduction in […] using kDNA as substrate incubated for 30 min
Outline: (§4)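 Recombinant human TOP2A or TOP2B incubated with kDNA for 30 min at 37 °C. Buffer: 55 mM Tris-HCl pH 7.5, 135 mM NaCl, 10 mM MgCl2, 5 mM DTT, 0.1 mM EDTA, 3 mM ATP, 100 μg/mL BSA, 1% final DMSO. Compounds tested at 1–1000 μM. Products resolved on 1% agarose, SYBR Safe stained. Signal normalized to the untreated control on the same gel; three measurements.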

[8] = molecular target: DNA topoisomerase 2-beta (Homo sapiens, UniProt Q02880); experiment: Inhibition of human TOP2B assessed as reduction in […] using kDNA as substrate incubated for 30 min; outline: as §4
[9] = Metal chelating activity assessed as displacement of Fe3+ from DAU-Fe3+ complex measured for 10 mins by spectrophotometric method
Outline: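 DAU–Fe3+ complex (3:1) placed in 50 mM Tris/150 mM KCl, pH 7.4, room temperature, at 45 μM DAU and 15 μM Fe3+ final. After 3 min of equilibration, compound (100 μM) was added, with EDTA or SIH as reference chelators. Absorbance at 600 nm followed for 10 min, and the endpoint absorbance was compared.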

Sequence of DNA topoisomerase 2-alpha (P11388 whole entry): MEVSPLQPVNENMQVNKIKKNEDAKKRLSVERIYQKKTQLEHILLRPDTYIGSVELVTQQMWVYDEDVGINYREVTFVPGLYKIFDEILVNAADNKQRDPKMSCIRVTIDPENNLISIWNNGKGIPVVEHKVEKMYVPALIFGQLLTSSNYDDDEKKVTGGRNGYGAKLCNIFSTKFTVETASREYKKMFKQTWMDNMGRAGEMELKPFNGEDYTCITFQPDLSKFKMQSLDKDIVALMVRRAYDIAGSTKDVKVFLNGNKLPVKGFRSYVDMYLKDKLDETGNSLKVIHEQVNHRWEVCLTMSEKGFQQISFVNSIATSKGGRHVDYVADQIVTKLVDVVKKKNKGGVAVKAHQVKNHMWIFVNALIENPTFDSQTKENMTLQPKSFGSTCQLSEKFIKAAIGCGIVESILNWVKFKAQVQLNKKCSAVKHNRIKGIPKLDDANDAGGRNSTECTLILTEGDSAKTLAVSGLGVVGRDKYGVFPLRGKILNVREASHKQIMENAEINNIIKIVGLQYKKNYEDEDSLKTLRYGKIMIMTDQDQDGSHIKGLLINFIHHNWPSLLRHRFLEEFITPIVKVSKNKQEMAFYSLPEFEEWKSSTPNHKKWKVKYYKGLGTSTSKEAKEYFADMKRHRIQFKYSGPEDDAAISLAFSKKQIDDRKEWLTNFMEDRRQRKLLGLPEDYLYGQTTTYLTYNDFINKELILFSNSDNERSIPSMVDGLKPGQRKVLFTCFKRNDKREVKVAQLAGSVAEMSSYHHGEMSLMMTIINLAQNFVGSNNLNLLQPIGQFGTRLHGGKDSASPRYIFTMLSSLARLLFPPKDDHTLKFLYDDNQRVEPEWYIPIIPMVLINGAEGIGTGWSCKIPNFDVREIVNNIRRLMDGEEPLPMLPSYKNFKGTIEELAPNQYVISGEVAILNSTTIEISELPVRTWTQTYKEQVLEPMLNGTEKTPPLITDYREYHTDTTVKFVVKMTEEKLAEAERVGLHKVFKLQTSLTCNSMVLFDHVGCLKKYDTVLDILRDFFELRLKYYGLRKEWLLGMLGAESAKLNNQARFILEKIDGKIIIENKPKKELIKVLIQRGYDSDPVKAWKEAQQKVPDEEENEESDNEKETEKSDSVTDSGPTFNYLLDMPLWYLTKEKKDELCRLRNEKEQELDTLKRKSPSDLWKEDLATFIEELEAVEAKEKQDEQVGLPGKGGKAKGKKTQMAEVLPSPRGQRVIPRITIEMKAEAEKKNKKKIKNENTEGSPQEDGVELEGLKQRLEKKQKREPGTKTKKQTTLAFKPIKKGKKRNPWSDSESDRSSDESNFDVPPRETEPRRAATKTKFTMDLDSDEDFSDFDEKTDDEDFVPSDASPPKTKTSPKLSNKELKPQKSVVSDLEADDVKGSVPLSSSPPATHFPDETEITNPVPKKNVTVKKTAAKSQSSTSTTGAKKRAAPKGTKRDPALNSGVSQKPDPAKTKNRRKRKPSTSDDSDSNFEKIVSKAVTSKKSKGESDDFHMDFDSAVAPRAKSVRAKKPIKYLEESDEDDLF
Sequence of DNA topoisomerase 2-beta (Q02880 whole entry): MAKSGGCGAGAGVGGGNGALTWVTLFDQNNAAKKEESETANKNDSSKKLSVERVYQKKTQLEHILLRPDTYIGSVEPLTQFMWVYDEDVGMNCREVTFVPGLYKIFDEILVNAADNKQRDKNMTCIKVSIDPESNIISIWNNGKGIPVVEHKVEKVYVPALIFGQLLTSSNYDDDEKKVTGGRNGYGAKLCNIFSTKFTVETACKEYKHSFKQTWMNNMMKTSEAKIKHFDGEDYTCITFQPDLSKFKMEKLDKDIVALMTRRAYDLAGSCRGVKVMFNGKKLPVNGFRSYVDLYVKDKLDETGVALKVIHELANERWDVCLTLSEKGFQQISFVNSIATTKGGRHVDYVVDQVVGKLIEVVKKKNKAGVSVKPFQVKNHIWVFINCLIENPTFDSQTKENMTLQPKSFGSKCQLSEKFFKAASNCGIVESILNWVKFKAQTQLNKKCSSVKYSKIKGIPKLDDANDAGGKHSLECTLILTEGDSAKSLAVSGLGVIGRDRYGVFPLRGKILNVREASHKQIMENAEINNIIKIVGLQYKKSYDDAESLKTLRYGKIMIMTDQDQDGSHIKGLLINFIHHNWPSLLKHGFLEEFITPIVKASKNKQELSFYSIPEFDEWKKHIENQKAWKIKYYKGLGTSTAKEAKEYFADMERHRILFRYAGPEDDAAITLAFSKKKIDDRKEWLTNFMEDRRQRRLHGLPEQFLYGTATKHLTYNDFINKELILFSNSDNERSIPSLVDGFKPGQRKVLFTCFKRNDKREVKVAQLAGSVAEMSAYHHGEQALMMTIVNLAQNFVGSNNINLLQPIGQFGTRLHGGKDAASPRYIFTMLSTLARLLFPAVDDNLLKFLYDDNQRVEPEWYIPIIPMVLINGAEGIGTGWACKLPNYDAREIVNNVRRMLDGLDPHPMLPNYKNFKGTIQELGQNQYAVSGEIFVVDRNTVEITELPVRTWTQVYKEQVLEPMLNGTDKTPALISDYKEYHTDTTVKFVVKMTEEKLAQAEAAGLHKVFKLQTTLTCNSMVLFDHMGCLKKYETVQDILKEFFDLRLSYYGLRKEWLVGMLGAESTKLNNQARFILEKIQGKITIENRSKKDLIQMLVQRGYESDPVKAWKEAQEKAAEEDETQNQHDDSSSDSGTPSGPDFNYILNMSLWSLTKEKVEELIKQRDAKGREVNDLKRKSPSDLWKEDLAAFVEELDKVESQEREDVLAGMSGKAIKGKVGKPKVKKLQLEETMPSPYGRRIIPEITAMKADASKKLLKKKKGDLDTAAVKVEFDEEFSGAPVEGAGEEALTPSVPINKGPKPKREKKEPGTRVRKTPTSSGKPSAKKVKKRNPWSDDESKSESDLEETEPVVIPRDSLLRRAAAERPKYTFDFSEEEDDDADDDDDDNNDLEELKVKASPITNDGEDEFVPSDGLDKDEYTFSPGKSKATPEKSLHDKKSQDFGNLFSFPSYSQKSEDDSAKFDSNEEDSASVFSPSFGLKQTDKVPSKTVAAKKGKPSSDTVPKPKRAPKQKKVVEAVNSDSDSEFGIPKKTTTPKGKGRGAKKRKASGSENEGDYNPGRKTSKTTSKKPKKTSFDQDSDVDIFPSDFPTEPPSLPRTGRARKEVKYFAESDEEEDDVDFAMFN

Structure (SMILES): CC(C)(CN1CC(=O)NC(=O)C1)N1CC(=O)NC(=O)C1
Activity [1]: inactive

Structure (SMILES): CN(CCN(C)C1CC(=O)NC1=O)C1CC(=O)NC1=O (stereo unspecified)
Activity [2]: Active | Activity [3]: Active

Structure (SMILES): O=C1CN(CC(O)CN2CC(=O)NC(=O)C2)CC(=O)N1
Activity [2]: Active

IC50 [5]: 0.015 µM
Structure (SMILES): COc1cccc2c1C(=O)c1c(O)c3c(c(O)c1C2=O)C[C@@](O)(C(C)=O)C[C@@H]3O[C@H]1C[C@H](N)[C@H](O)[C@H](C)O1 [DAUNORUBICIN]
Activity [4]: 40%

IC50 [5]: 18 µM | IC50 [7]: 40 µM | IC50 [8]: 50 µM | Activity [9]: 77%
Structure (SMILES): C[C@@H](CN1CC(=O)NC(=O)C1)N1CC(=O)NC(=O)C1 [DEXRAZOXANE]
EC50 [6]: 101 µM
